Compound activity: PubChem, several laboratories
Compounds with a hit are over-represented: about 2.2% of the library has one in this group of screens.
Jurkat NFkB inh: inhibitors of induced NF-kB luciferase reporter, primary screen, TCR NF-kB activation inhibitor project, cell-based, luminescence, uHTS; 0.53% of 330,000 active; Jurkat, PMA/ionomycin-induced NF-kB luciferase reporter; AID 435003, 2010; inhibition, % at 4 µM; in the data active = inhibition above about 50%
NR2E3 ag-1: inhibitors of NR2E3-RetCOR corepressor binding, primary screen, NR2E3 agonist project, biochemical, TR-FRET, GST-NR2E3, biotin-RetCOR. 0.12% of 320,000 active. Photoreceptor-specific nuclear receptor (Homo sapiens), Q9Y5X4. inhibition of corepressor binding, % at 4.78 µM. 1536-well. AID 2300, 2010;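 active = percent inhibition above the cutoff of mean plus 3 SD of all tested compounds, set per screening campaign, cut at about 20% in these data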;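 also: 0% = DMSO wells and 100% = biotin wells as full block of FRET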
Target sequence (Q9Y5X4 whole entry, looked up): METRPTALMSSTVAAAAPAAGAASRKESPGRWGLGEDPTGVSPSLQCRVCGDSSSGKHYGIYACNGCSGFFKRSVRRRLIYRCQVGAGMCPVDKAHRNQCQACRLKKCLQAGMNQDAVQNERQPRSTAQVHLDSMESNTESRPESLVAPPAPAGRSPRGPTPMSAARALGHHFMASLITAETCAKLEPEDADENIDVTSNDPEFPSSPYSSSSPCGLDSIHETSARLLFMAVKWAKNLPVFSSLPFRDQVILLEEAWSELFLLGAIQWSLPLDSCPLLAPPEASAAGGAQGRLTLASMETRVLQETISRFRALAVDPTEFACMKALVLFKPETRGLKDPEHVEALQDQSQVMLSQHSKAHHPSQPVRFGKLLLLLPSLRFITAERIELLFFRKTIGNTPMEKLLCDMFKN
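Material: NR2E3–RetCOR corepressor complex / Incubation: Compound–protein incubation for 5 h at 4 °C / Dosing: compound at 4.8 µM, single dose / Detection: time-resolved FRET / Benchmarks: high control biotin, low control 0.6% DMSO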
miR-122 sensor: miR-122 Renilla sensor signal increase in Huh7, primary screen, miR-122 inhibitor project, cell-based, single point, plate reader | 0.3% of 340,000 active | Huh7 miR-122 Renilla luciferase sensor, 48 h; neutral wells = 0, positive control = 100 | activation (reporter increase), % at 12.5 µM;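 active = mean replicate activation score at least 90 and every replicate individually at or above 90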;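 also: higher luciferase means less miR-122 activity so hits act as miR-122 inhibitors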
FGF22 binding: binders of human FGF22 protein, primary screen, FGF22 synaptogenesis inhibitor project, biophysical, thermal shift, single point | 1.5% of 340,000 active | AID 651658, 2012 | recombinant FGF22 thermal shift, SYPRO orange fluorescence; percent of sucrose octasulfate shift, DMSO zero | Fibroblast growth factor 22 (Homo sapiens), Q9HCT0 | activity (Tm shift, normalised), % at 9.99 µM;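 active = mean Tm shift, scaled 0 neutral to 100 positive control, at about 1.3% or above, every replicate too, limit read from the data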
Target sequence (Q9HCT0 whole entry, looked up): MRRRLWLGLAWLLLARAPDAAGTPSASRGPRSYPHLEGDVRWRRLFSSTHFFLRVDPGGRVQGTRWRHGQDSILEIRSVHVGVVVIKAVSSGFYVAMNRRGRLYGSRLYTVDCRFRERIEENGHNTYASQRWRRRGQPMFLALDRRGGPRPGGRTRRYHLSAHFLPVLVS
697 NFkB inh: inhibitors of PMA/ionomycin-induced NF-kB reporter, 697 cells, primary screen, B-cell NF-kB inhibitor project, cell-based, luminescence, uHTS | 0.33% of 330,000 active | AID 435022, 2010 | inhibition, % at 4 µM | 697 B-cell NF-kB luciferase reporter, 16 h; in the data active = inhibition above about 35%
NR2E3 ag-2: NR2E3 agonists in two-hybrid cells, primary screen, cell-based, luminescence, CHO-S, Gal4-NCOR/VP16-NR2E3; inhibition of corepressor binding, % at 3.98 µM; 0.35% of 360,000 active; Photoreceptor-specific nuclear receptor (Homo sapiens), Q9Y5X4; luciferase;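 active = inhibition above the mean of all tested compounds plus 3 SD, cut at about 70% in these data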;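 also: 0% = DMSO with NR2E3 transfected cells and 100% = cells lacking NR2E3 construct; higher means lower luciferase signal from less NR2E3 corepressor binding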
Jurkat NFkB conf: PMA/ionomycin-induced NF-kB reporter inhibitors, Jurkat retest, confirmation, T-cell NF-kB inhibitor project, cell-based, luminescence, single concentration | 27% of 2,700 active | shares compounds with Jurkat NFkB inh | Jurkat NF-kB luciferase, 16 h | AID 435020, 2010 | inhibition, % at 4 µM;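 active = inhibition reaching about 45% at 4 µM in either replicate, limit read from the data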;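 also: plate controls were PMA/ionomycin stimulated DMSO wells for no effect and unstimulated DMSO wells for full effect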
An asterisk follows results filed as active; [ ] = another dose, or the depositor's remark.

CC(=O)c1ccc(NC(=O)c2cc(S(=O)(=O)N3CCOCC3)ccc2C)cc1 was read as Jurkat NFkB inh 10, NR2E3 ag-1 1, miR-122 sensor 1, FGF22 binding 0, 697 NFkB inh -2 and NR2E3 ag-2 -1.
`O=[N+]([O-])c1ccc(N2CCN(c3cccc(Cl)c3)CC2)cn1` gave Jurkat NFkB inh 53*, NR2E3 ag-1 0, miR-122 sensor -1, FGF22 binding 0, 697 NFkB inh 10, NR2E3 ag-2 6 and Jurkat NFkB conf -12.
`O=C(C[C@@H]1C[C@H]2c3cc(NC(=O)C4CCC4)ccc3O[C@H]2[C@H](CO)O1)NCc1ccccc1F` gave miR-122 sensor 1[16.7 µM] and FGF22 binding 0.
`Cn1c(=O)oc2cc(S(=O)(=O)Nc3cccc(C(=O)O)c3)ccc21` gave Jurkat NFkB inh -14, NR2E3 ag-1 2, miR-122 sensor -2, 697 NFkB inh -12 and NR2E3 ag-2 -4.
For C[C@@H]1CN([C@H](C)CO)S(=O)(=O)c2ccc(-c3cccnc3)cc2O[C@@H]1CN(C)C(=O)CC1CC1 the results were miR-122 sensor -4[16.7 µM] and FGF22 binding 0.
`COc1ccc(OC(=O)N(C)C[C@H]2OCc3ccccc3-c3ccccc3C(=O)N([C@H](C)CO)C[C@@H]2C)cc1` gave FGF22 binding 0.
For COc1ccc(S(=O)(=O)N(C)C[C@@H]2Oc3ccc(NS(C)(=O)=O)cc3C(=O)N([C@H](C)CO)C[C@H]2C)cc1 the results were miR-122 sensor 2[16.7 µM] and FGF22 binding 0.
CCOc1cccc(C(=O)Nc2cccc(C(C)=O)c2)c1 was read as Jurkat NFkB inh -27, NR2E3 ag-1 0, miR-122 sensor 5, 697 NFkB inh -11 and NR2E3 ag-2 -38.
CC(C)NC(=O)N(C)C[C@@H]1OCCCC[C@H](C)Oc2ccc(N(C)C)cc2C(=O)N([C@@H](C)CO)C[C@@H]1C was read as miR-122 sensor 3[16.7 µM] and FGF22 binding -1.
For COc1ccc(NC(=O)CN(C)C(=O)CCc2ccccc2)cc1 the results were Jurkat NFkB inh 6, NR2E3 ag-1 -1, FGF22 binding 0, 697 NFkB inh 9 and NR2E3 ag-2 5.
`Cc1cc(C(=O)N2CCN(c3ccc([N+](=O)[O-])cc3)CC2)co1` gave Jurkat NFkB inh 39, NR2E3 ag-1 0, miR-122 sensor -11, FGF22 binding 0, 697 NFkB inh 11 and NR2E3 ag-2 -19.
`Cc1ccc(S(=O)(=O)Nc2ccc3c(c2)CC(=O)N([C@H](C)CO)C[C@H](C)[C@H](CN(C)CC2CC2)O3)cc1` gave miR-122 sensor -8[16.7 µM] and FGF22 binding 0.
Screening CC(=O)N1CC2(C1)[C@H](c1ccc(-c3ccccc3C)cc1)[C@H](CO)N2C(C)=O returned FGF22 binding 0.
CC1(C)CC(=O)C2=C(C1)OC(N)=C([N+](=O)[O-])C2c1ccc(F)cc1 (stereo not given) was read as Jurkat NFkB inh -2, NR2E3 ag-1 -1, miR-122 sensor -8, FGF22 binding 0, 697 NFkB inh 4 and NR2E3 ag-2 -9.
`Cc1nc2ncccn2c1-c1csc(Nc2ccc(O)cc2)n1` gave Jurkat NFkB inh 3, FGF22 binding 42, 697 NFkB inh 3 and NR2E3 ag-2 -36.
Screening C[C@@H]1CN([C@@H](C)CO)C(=O)CCCn2cc(nn2)CO[C@@H]1CN(C)C(=O)Nc1ccc(C(F)(F)F)cc1 returned miR-122 sensor 5[16.7 µM] and FGF22 binding 0.
Screening C=C1C(=O)O[C@@H]2[C@H]1[C@@H](OC(=O)/C(C)=C/C)C/C(C)=C\C(=O)/C=C(\C)[C@@H]2O returned Jurkat NFkB inh 88*, NR2E3 ag-1 -1, miR-122 sensor -11, FGF22 binding 0, 697 NFkB inh -201, NR2E3 ag-2 42 and Jurkat NFkB conf 34.
Screening COc1ccc(CN(C)C[C@H]2OCc3cn(nn3)CCCC(=O)N([C@H](C)CO)C[C@H]2C)cc1 returned miR-122 sensor 0[16.7 µM] and FGF22 binding 0.
`CCCCCc1ccc(OCCCC[n+]2ccc(C)cc2)c(CCCCC)c1` gave Jurkat NFkB inh 54*, NR2E3 ag-1 -3, FGF22 binding 0, 697 NFkB inh 34, NR2E3 ag-2 -15 and Jurkat NFkB conf 54*.
Screening CCO[C@H]1OC(C(=O)NCc2nc3ccccc3[nH]2)=C[C@@H](C2CC2)[C@@H]1CCCO returned Jurkat NFkB inh 61*, NR2E3 ag-1 2, FGF22 binding 0, 697 NFkB inh -11, NR2E3 ag-2 -23 and Jurkat NFkB conf 46.
For C[C@H]1CN([C@@H](C)CO)C(=O)c2cc(NC(=O)Nc3cccc4ccccc34)ccc2O[C@@H]1CN(C)CC1CCCCC1 the results were miR-122 sensor -3[16.7 µM] and FGF22 binding 0.
`O=C(Nc1ccccc1)c1cc([N+](=O)[O-])ccc1Cl` gave Jurkat NFkB inh 3, NR2E3 ag-1 2, miR-122 sensor 9, FGF22 binding 0, 697 NFkB inh 19 and NR2E3 ag-2 6.
Screening COc1cccc(-c2ccc3c(c2)[C@@H]2[C@@H](CCN2C(=O)c2ccccn2)[C@@H](CO)N3C)c1 returned miR-122 sensor 3[16.7 µM] and FGF22 binding 0.
For C[C@H](CO)N1C[C@H](C)[C@@H](CN(C)C(=O)Nc2ccc3c(c2)OCO3)Oc2ccc(NC(=O)C3CC3)cc2C1=O the results were miR-122 sensor 2[16.7 µM] and FGF22 binding 1.
Screening O=C(CNc1cccc2ccccc12)N/N=C/c1ccc[nH]1 returned Jurkat NFkB inh 59*, NR2E3 ag-1 1, 697 NFkB inh 8, NR2E3 ag-2 -48 and Jurkat NFkB conf -3.
